Here are results for seven molecules from publication PMC9674260 (Proceedings of the National Academy of Sciences of the …, 2022).

Where two headings read alike, the source gives them in different places.

In experiment [1] the target is LRP6 E3-E4 domains (human). Briefly: SPR. Background: SPR reads the build-up and loss of mass on a sensor chip optically.
Experiment [2] addresses LRP6 E1-E2 domains (human). Description: SPR.
In experiment [3] the target is LRP6 E2. The settings on record: read-out: KD, binding to E2 alone; previously reported; cited from earlier work.
The target in experiment [4] is T1, LRP6 E1 (Homo sapiens, UniProt O75581).
T1 sequence (O75581 20-326): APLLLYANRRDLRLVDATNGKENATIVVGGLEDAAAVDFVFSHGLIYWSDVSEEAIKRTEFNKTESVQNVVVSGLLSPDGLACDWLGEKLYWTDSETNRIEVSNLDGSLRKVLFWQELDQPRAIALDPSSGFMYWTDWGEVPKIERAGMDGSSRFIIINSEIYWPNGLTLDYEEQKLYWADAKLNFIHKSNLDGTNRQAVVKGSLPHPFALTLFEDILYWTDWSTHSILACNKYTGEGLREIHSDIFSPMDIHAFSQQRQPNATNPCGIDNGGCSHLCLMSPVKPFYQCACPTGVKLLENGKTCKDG
Description: SPR binding to immobilized LRP6 E1 domain.

Experiment [5] deals with MC3T3-E1 cells. Description: Osteogenic differentiation of MC3T3-E1 cells. It is filed as cell-based, murine. The settings on record: MC3T3-E1 in om+ medium, 21 d; 5 µM Lr-EET-3.5, 1 µg SOST, 1 µM FabYW210 and FabYW211; four independent assays. The essentials: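 MC3T3-E1 cells were grown in differentiation medium (50 µg/mL ascorbate-2-phosphate, 10 mM β-glycerophosphate) or in control medium without these factors, plus LRP6-binding reagents (Fabs 1 µM, test compound 5 µM). Mineralized nodules were stained with alizarin red S at 21 d, and nodule area above the control-medium background was quantified. Bglap mRNA was measured by qRT-PCR after 1 wk. Values are means of four independent assays, with SD and one-way ANOVA.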

The subject of experiment [6] is Wnt1/sFRP-1 binding to LRP6-E1-E2. Briefly: SPR competition with Wnt1/sFRP-1 for LRP6-E1-E2. The arrangement: species or system human. Conditions: surface coated with LRP6-E1-E2 and saturated with competitor. The essentials:
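The SPR surface was coated with LRP6-E1-E2, then saturated with competitor or given buffer only. Wnt1/sFRP-1 (purified recombinant complex), competitor, or a mixture of the two was injected immediately afterward. Wnt1/sFRP-1 binding signal with or without competitor was inspected manually.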

The target in experiment [7] is LRP6 E3-E4. Description: SPR binding to immobilized LRP6 E3-E4. The arrangement: species or system human.
Experiment [8] addresses LRP6 E1-E2. Description: SPR binding to immobilized LRP6 E1-E2. Further details: species or system human.
Experiment [9] relates to AT2 cells in alveolospheres. Format: cell-based, mouse. Conditions: LGK974 alone, 2 wk.
For experiment [10], the target named is T2, full-length extracellular domain of LRP6 (E1-E4) (human, UniProt O75581 20-1370).
T2 sequence: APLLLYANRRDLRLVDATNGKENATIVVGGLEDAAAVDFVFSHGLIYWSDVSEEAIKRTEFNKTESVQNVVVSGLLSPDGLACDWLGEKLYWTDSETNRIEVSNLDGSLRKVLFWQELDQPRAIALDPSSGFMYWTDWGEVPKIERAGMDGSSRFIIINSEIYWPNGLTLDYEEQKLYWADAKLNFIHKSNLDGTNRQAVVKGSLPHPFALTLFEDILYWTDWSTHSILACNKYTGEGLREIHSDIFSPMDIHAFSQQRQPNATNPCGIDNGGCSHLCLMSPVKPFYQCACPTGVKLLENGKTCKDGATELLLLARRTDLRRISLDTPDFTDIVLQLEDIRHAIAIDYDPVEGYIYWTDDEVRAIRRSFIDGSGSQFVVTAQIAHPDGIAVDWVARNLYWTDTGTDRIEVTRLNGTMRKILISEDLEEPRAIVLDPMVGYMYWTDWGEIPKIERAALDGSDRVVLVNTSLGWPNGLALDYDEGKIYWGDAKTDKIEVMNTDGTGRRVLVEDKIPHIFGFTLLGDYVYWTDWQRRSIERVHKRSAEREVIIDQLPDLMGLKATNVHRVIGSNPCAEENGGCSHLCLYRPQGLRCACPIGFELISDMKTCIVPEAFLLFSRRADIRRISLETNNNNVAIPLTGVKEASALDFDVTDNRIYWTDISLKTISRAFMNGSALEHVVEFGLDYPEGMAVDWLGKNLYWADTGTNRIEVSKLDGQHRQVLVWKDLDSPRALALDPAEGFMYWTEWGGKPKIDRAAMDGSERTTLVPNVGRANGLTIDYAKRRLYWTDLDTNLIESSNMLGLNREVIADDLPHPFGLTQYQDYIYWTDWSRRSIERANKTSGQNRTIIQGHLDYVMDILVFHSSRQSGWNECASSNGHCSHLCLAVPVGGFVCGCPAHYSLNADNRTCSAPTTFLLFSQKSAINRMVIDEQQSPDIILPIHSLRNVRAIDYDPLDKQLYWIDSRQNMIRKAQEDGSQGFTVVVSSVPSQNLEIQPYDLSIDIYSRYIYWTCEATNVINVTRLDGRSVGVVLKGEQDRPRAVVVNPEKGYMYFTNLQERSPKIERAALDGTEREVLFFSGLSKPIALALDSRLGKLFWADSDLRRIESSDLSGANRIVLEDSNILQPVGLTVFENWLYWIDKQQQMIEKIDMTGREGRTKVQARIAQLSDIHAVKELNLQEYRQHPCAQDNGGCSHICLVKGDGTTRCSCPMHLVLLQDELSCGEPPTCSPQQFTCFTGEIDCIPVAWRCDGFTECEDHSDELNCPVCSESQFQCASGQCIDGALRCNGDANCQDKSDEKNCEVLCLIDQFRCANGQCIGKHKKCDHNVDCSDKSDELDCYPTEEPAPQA
Briefly: SPR.

Experiment [11] addresses LRP6 E1-E2 domains (human). Briefly: SPR. The source holds these as a separate data set.

For “Dickkopf-1 (DKK1) (from UniProt O94907 32-266) (natural protein)”, the Kd amounted to 0.043 µM in [1] and 0.135 µM in [2].
For the molecule “sclerostin (SOST) (from UniProt Q9BQB4 24-213) (natural protein)”, in experiment [2], the KD in the presence of Lr-EET-3.5 stood at 0.047 µM and the Kd stood at 0.0033 µM.
Turning to SOST: natural Wnt inhibitor sclerostin, in [3], the Kd was 1.3 µM. For the same molecule, the “binding to E1 alone on addition of Lr-EET-3.5” value in experiment [4] (SPR competition, 500 nM Lr-EET-3.5) is listed as “completely blocked”. Besides, the “inhibition of matrix mineralization (alizarin red-S staining)” value in experiment [5] is “comparable”. Moreover, the “effect on binding of WNT1/sFRP-1 to LRP6” value in [6] is recorded as “antagonistic effect”. Besides, in [7] (two state model), the “KD, E3-E4” value was “no interaction detected”.
DKK1: natural Wnt inhibitor Dickkopf-1: the “KD, E1-E2 in the presence of Lr-EET-3.5” value in [8] (surface saturated with 500 nM Lr-EET-3.5 and 500 nM CKP in every dilution) is listed as “ablated the binding”. Further, the “KD, E1 alone” value in experiment [4] (SPR, no competitor, two state model) is given as “no detectable binding”.
In the case of `Cc1cc(-c2ncc(CC(=O)Nc3ccc(-c4cnccn4)cn3)cc2C)ccn1` [LGK974], in [9], the “AT2 proliferation and formation of alveolospheres” value is “abrogated AT2 proliferation and the formation of alveolospheres”.

B1: sclerostin (SOST) (natural protein)
chain: QGWQAFKNDATEIIPELGEYPEPPPELENNKTMNRAENGGRPPHHPFETKDVSEYSCRELHFTRYVTDGPCRSAKPVTELVCSGQCGPARLLPNAIGRGKWWRPSGPDFRCIPDRYRAQRVQLLCPGGEAPRARKVRLVASCKCKRLTRFHNQSELKDFGTEAARPQKGRKPRPRARSAKANQAELENAY
As for B1, in [10], the “KD in the presence of Lr-EET-3.5” value was found to be 0.041 µM and the Kd amounted to 0.0038 µM.

B2: WNT1/secreted frizzled related protein 1 (sFRP-1) complex (complex)
chain 1: ANSSGRWWGIVNVASSTNLLTDSKSLQLVLEPSLQLLSRKQRRLIRQNPGILHSVSGGLQSAVRECKWQFRNRRWNCPTAPGPHLFGKIVNRGCRETAFIFAITSAGVTHSVARSCSEGSIESCTCDYRRRGPGGPDWHWGGCSDNIDFGRLFGREFVDSGEKGRDLRFLMNLHNNEAGRTTVFSEMRQECKCHGMSGSCTVRTCWMRLPTLRAVGDVLRDRFDGASRVLYGNRGSNRASRAELLRLEPEDPAHKPPSPHDLVYFEKSPNFCTYSGRLGTAGTAGRACNSSSPALDGCELLCCGRGHRTRTQRVTERCNCTFHWCCHVSCRNCTHTRVLHECL
chain 2: SEYDYVSFQSDIGPYQSGRFYTKPPQCVDIPADLRLCHNVGYKKMVLPNLLEHETMAEVKQQASSWVPLLNKNCHAGTQVFLCSLFAPVCLDRPIYPCRWLCEAVRDSCEPVMQFFGFYWPEMLKCDKFPEGDVCIAMTPPNATEASKPQGTTVCPPCDNELKSEAIIEHLCASEFALRMKIKEVKKENGDKKIVPKKKKPLKLGPIKKKDLKKLVLYLKNGADCPCHQLDNLSHHFLIMGRKVKSQYLLTAIHKWDKKNKEFKNFMKKMKNHECPTFQSVFK
Regarding B2, the Kd in [11] came out at 0.0034 µM; in experiment [8] (read-out: KD, E1-E2, Wnt1/sFRP-1 as analyte, 1:1 binding model), 0.0034 µM; in experiment [10], 0.006 µM. In addition, the “interaction with E3-E4” value in experiment [7] (Wnt1/sFRP-1 as analyte) is on record as “no interaction detected”.
